Most compounds without a hit are left out; they make up all but 4.6% or so of the library.
TAAR1 antagonist – human TAAR1 antagonists, primary screen, Fluo-8 calcium fluorescence, CHO RD-HGA16 cells; antagonist; Trace amine-associated receptor 1 (Homo sapiens), Q96RJ0; 360,000 tested, 1.5% active; inhibition, % at 3 µM; AID 624466, 2012;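 active = inhibition above a per-plate cutoff, the mean inhibition of test compounds on that plate plus 3 SD, cut at about 49% in these data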;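 also: 0% = DMSO plus EC80 beta-PEA response and 100% = DMSO alone without agonist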
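Assay system: CHO-derived RD-HGA16 cells stably expressing human TAAR1 plus Gα16. Timing: 140 s kinetic read after compound, 140 s after agonist. Technique: kinetic Fluo-8 calcium fluorescence measurement. Measure: % inhibition of agonist calcium response.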
CHO parental Ca – ATP-evoked calcium signal inhibitors, parental CHO, primary screen, counter-screen for OX1R antagonist project, cell-based, fluorescence, Fluo-8 calcium dye; parental CHO-K1, ATP-induced calcium, Fluo-8 fluorescence; inhibition, % at 5.6 µM; 330,000 tested, 0.63% active; AID 463079, 2010;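 active = inhibition above that plate's mean sample inhibition plus 3 SD, cut at about 26% in these data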;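 also: 0% = ATP-challenged DMSO wells and 100% = DMSO wells without ATP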
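Material: parental CHO cells / Compound: single nominal dose of 5.6 µM per compound / Signal: Fluo-8 fluorescence / Replicates: singlicate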
OX1R antag-1 – antagonists of human orexin 1 receptor (OX1R); 330,000 tested, 1.8% active; OX1R-expressing cells, FRET antagonist read-out; Orexin/Hypocretin receptor type 1 (Homo sapiens), O43613; inhibition, % at 6.6 µM; in the data active = inhibition mostly above about 38%, no sharp cut-off; inactive = mostly below about 40%;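 also: 0% = agonist challenge alone and 100% = reference antagonist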
Target sequence (O43613 whole entry, looked up): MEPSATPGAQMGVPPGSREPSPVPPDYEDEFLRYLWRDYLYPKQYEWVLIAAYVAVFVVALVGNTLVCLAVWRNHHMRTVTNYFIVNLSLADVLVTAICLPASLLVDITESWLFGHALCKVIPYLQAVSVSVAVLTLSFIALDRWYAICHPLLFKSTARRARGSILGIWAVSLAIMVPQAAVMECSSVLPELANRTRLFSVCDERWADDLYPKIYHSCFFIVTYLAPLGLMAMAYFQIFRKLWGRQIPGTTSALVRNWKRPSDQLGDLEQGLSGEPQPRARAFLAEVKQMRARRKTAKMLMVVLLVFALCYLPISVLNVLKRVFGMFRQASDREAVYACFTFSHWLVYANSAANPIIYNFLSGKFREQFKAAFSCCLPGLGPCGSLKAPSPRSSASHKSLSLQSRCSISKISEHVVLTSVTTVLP
TAAR1 agonist – human TAAR1 agonists, primary screen, Fluo-8 calcium fluorescence, CHO RD-HGA16 cells; vehicle wells 0%, saturating PEA agonist 100%; AID 624467, 2012; 360,000 tested, 0.99% active; activation, % at 3 µM;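 active = activation above the mean activation of all test compounds in the run plus 3 SD, cut at about 38% in these data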
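Assay system – CHO-derived RD-HGA16 cells with stable Gα16 and human TAAR1 · Compound dosing – one-point dosing at 3 µM (nominal) · Incubation – 17-24 h seeding, 75 min 37 °C dye, 30 min RT · Measured by – kinetic Fluo-8 calcium fluorescence · Control set – DMSO vehicle as 0%, PEA at EC100 as 100% · Repeats – single well for each compound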
OX1R antag-2 – OX1R (HCRTR1) antagonists, primary screen, fluorescence, CHO/OX1R cells, Fluo-8 calcium, orexin A. Orexin/Hypocretin receptor type 1 (Homo sapiens), O43613. Fluo-8 calcium fluorescence. inhibition, % at 5 µM. 330,000 tested, 0.43% active;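 active = inhibition above its plate's threshold, mean inhibition of all tested compounds on the plate plus 3 SD, cut at about 37% in these data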;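 also: 0% = orexin A challenge wells and 100% = SB-334867-A antagonist wells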
GPR7 antag – GPR7 receptor antagonists, primary screen, cell-based, fluorescence, single concentration. GPR7-expressing cells, fluorescence antagonist assay. 290,000 tested, 1.1% active. Neuropeptides B/W receptor type 1 (Homo sapiens), P48145. inhibition, % at 4.4 µM. AID 1861, 2009; in the data active = inhibition above about 16%, passing the limit was not always enough;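 also: cells stimulated with the agonist NPW; 0% = agonist with vehicle and 100% = vehicle without agonist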
* hit, by the source's call; · = no result given.

SMILES	TAAR1 antagonist	CHO parental Ca	OX1R antag-1	TAAR1 agonist	OX1R antag-2	GPR7 antag
CC(=O)c1c(C)n([O-])c2ccc(C)cc2[n+]1=O	-19	-4	41*	2	2	-2
CCOc1ccc(C(=O)/C=C/c2cn(CN3CCN(C)CC3)c3ccccc23)cc1	10	-23	57*	8	14	10
CC(=O)c1ccc(N(CC(=O)NC2CCCC2)C(=O)c2ccc(C)s2)cc1	5	-4	16	2	5	21*
Cc1ccc(-c2nnc(Nc3ccccc3)c3ccccc23)cc1S(=O)(=O)NCC1CCCO1 (stereo unspecified)	58*	29*	12	17	66*	-12
COC(=O)[C@]12CCCCC=C1N(Cc1cccc3ccccc13)C(=O)[C@H](CC(=O)NCCCCc1ccccc1)C2	-25	·	·	5	·	·
N#C/C(=N\Nc1cccc(C(F)(F)F)c1)C(=O)c1ccsc1	-25	1	55*	2	36	15
COc1cc(CNCC(O)c2ccccc2)ccc1OCc1ccc(Cl)nc1 (stereo unspecified)	-11	-22	5	39*	-15	6
CCOc1ccc(NC(=O)CSc2nnc(Cn3c(=O)sc4ccccc43)n2C)cc1	-10	-2	12	3	-24	0
CCCCN1C(=O)C(CC(=O)NC(c2ccccc2)c2ccccc2)CC(C(=O)N(C)C)=C1C (stereo unspecified)	-9	·	·	2	·	·
CCCOc1nc2c(c(=O)n(C)c(=O)n2C)n1Cc1cccc2ccccc12	12	39*	15	25	68*	-9
Nc1c(N2CCCC2)cc(Cl)c2nonc12	·	4	40*	·	4	-10
Cc1csc(NC(=O)C2=NN(c3ccccc3)C(=O)CC2)n1	7	-10	20	9	-13	20
COc1ccc(C(C(=O)NC2CCCC2)N(CC2CCCO2)C(=O)Cc2cccs2)cc1OC (stereo unspecified)	8	-22	12	-1	-33	18
Cc1ccc(NC(=O)Nc2ccc3c(c2)N(C)C(=O)CS3)nc1	49*	1	1	24	-19	15
O=C(CCn1c(=O)c2cccn2c2ccc(F)cc21)NCc1cccc(F)c1	1	-23	7	1	-25	-12
CC1CS(=O)(=O)CCN1N=Cc1ccc([N+](=O)[O-])o1 (stereo unspecified)	-15	-6	53*	0	-5	·
CCOC(=O)c1c(C)[nH]c(C)c1C(=O)CSc1nc2ccccc2c(=O)n1-c1ccc(F)cc1	36	-35	19	9	-36	-9
O=c1c2ccccc2oc2cc(C#CC3(O)CCCCC3)ccc12	28	-34	61*	31	-20	·
CCCC(C(=O)OCC)P(=O)(c1ccccc1)c1ccccc1 (stereo unspecified)	-4	-12	5	4	-7	9
CCOC(=O)c1c(NC(=O)Nc2ccccc2)sc(C)c1C	28	-29	36	8	-49	0
Cc1ccccc1C(=O)NNC(=O)c1cccc([N+](=O)[O-])c1	-2	-5	44	4	-3	2
CCOc1ccc2oc(C(=O)Nc3ccc4c(c3)OCO4)c(C)c2c1	-1	-20	12	1	-35	-16
CC1(C)CC(=O)c2cc(NC(=O)c3ccc(F)cc3)c(=O)oc2C1	-24	-2	27	1	-4	-7
COc1cccc(NS(=O)(=O)c2ccc3c(c2)CCN3C(C)=O)c1	7	5	2	4	-8	-1
O=C(Nc1cc(Sc2ccccn2)cc([N+](=O)[O-])c1)c1ccc([N+](=O)[O-])cc1	24	41*	22	15	44*	-7
SMILES	TAAR1 antagonist	CHO parental Ca	OX1R antag-1	TAAR1 agonist	OX1R antag-2	GPR7 antag
O=C(NCc1nc2ccccc2[nH]1)C1=C[C@H](c2csc3ccccc23)C[C@H](OCc2ccc(CO)cc2)O1	49*	2	12	15	7	·
NS(=O)(=O)c1ccc(CCNC(=O)c2ccc([N+](=O)[O-])s2)cc1	14	22	66*	1	0	11
O=C(NCCCc1ccccc1)c1c(O)nc2sccn2c1=O	-19	-12	31	13	-12	·
Cc1oc2ccc(OC(=O)COc3c(F)c(F)c(F)c(F)c3F)cc2c1C(=O)OC(C)C	-5	-13	3	0	7	-17
COc1ccccc1C(=O)NC(=O)CSc1nncn1C	-26	40*	-5	5	1	·
O=C(NCCC(=O)N1CCN(c2ccccn2)CC1)c1ccc([N+](=O)[O-])cc1	-21	-10	35*	7	-5	·
COC(=O)C1CCN(C(=O)COC(=O)CSc2ccc(C(N)=O)cc2[N+](=O)[O-])CC1	-12	-1	37*	1	-7	·
Cc1nn(C(C)C(=O)NCC2CCCO2)c(C)c1[N+](=O)[O-] (stereo unspecified)	-11	-5	8	0	-17	-10
COc1ccccc1NC(=O)Nc1nc(C(N)CCc2ccccc2)cs1 (stereo unspecified)	9	·	·	8	·	·
Cc1c(N=C2N=C(NC(=O)NC(C)(C)C)c3ccccc32)c(=O)n(-c2ccccc2)n1C	16	-8	25	7	-17	6
COc1ccc(C2C(C(=O)Nc3cc(OC)c(OC)c(OC)c3)c3ccccc3C(=O)N2C)cc1 (stereo unspecified)	-19	-27	2	1	-33	-1
CSc1nnc2c3ccccc3n(CCc3ccccc3)c2n1	21	-4	11	3	-36	4
COc1cccc(C(=O)Nc2nc(-c3ccc(S(=O)(=O)N4CCOCC4)cc3)cs2)c1	50*	12	29	21	-15	-1
COc1ccc(Cn2c(SCc3ccc(C)cc3)nc3cc(OC)c(OC)cc3c2=N)cc1Cl	1	-8	10	41*	-7	-8
O=C1CCCCCN1C(=O)c1ccccc1	1	·	·	1	·	·
CC(=O)c1ccccc1Oc1nc(CN2CCOCC2)nc2scc(-c3cccs3)c12	12	-23	44*	0	12	3
Cc1cc(C)c(C)c(S(=O)(=O)N2CCC(C(=O)OCC(=O)N3c4ccccc4NC(=O)C3(C)C)CC2)c1C	49*	-41	6	10	-24	-4
CC(C)C[C@@H]1CC2=C(C(=O)OC(C)(C)O2)[C@H](c2ccc(Cl)cc2)O1	-2	·	·	-3	·	·
CC(C)c1ccc(/C=C/C(=O)NC(=S)Nc2ccc(CN3CCOCC3)cc2)cc1	67*	-5	24	7	-3	-9
CC[n+]1c(/C=C/c2ccc(OC)c(OC)c2)ccc2ccccc21	-21	-4	65*	0	-23	-8
CCOC(=O)c1[nH]c(C)c(C(=O)OCC)c1C	-29	-17	15	-2	-8	-10
